Test results published in ChEMBL document CHEMBL5058577, “EUbOPEN Chemogenomics Library 2 (Multiplex)” (2022).

System: HEK-293T
Experiment: Multiplex assay against HEK293T
Format: toxicity, cell-based
Details: human
Summary of the method: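 Live cells carried four stains from seeding: Hoechst33342, BioTracker Green Microtubule Cytoskeleton Dye, MitoTracker Red and Annexin V Alexa Fluor 680. They were imaged on a CQ1 microscope at 37°C and 5% CO2 after compound addition. Using CellPathfinder machine-learning gating, cells were split into Hoechst high-intensity objects or normal cells, normal cells into healthy, pyknosed or fragmented nuclei, and pyknosed cells into mitotic or apoptotic; tubulin, mitochondrial-mass and membrane-permeability phenotypes are per cents of healthy-nucleus cells.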

[1] = 12 h, 1 µM, compound concentration 1 uM, replicate 1
[2] = 12 h, 1 µM, compound concentration 1 uM, replicate 2
[3] = 12 h, 10 µM, compound concentration 10 uM, replicate 1
[4] = 12 h, 10 µM, compound concentration 10 uM, replicate 2
[5] = 24 h, 1 µM, compound concentration 1 uM, replicate 1
[6] = 24 h, 1 µM, compound concentration 1 uM, replicate 2
[7] = 24 h, 10 µM, compound concentration 10 uM, replicate 1
[8] = 24 h, 10 µM, compound concentration 10 uM, replicate 2
[9] = 48 h, 1 µM, compound concentration 1 uM, replicate 1
[10] = 48 h, 1 µM, compound concentration 1 uM, replicate 2
[11] = 48 h, 10 µM, compound concentration 10 uM, replicate 1
[12] = 48 h, 10 µM, compound concentration 10 uM, replicate 2

Compound: Cl.N=C(N)NC(=O)Cc1c(Cl)cccc1Cl [GUANFACINE HYDROCHLORIDE]
- Population Apoptotic (%) [1]: 29%
- Population Fragmented Nuclei (%) [1]: 3%
- Population Healthy Nuclei (%) [1]: 84%
- Population Hoechst High Intensity Objects (%) [1]: 7%
- Population Membrane Permeable-Phenotype (%) [1]: 0%
- Population Mitochondria Different-Phenotype (%) [1]: 46%
- Population Mitotic Cells (%) [1]: 70%
- Population Normal (%) [1]: 92%
- Population Pyknosed Nuclei (%) [1]: 11%
- Population Tubulin-Different-Phenotype (%) [1]: 31%
- Total Cell Count [1]: 384
- Population Apoptotic (%) [2]: 47%
- Population Fragmented Nuclei (%) [2]: 5%
- Population Healthy Nuclei (%) [2]: 76%
- Population Hoechst High Intensity Objects (%) [2]: 12%
- Population Mitochondria Different-Phenotype (%) [2]: 67%
- Population Mitotic Cells (%) [2]: 52%
- Population Normal (%) [2]: 87%
- Population Pyknosed Nuclei (%) [2]: 17%
- Total Cell Count [2]: 289
- Population Apoptotic (%) [3]: 52%
- Population Fragmented Nuclei (%) [3]: 12%
- Population Healthy Nuclei (%) [3]: 67%
- Population Hoechst High Intensity Objects (%) [3]: 7%
- Population Membrane Permeable-Phenotype (%) [3]: 0%
- Population Mitochondria Different-Phenotype (%) [3]: 61%
- Population Mitotic Cells (%) [3]: 47%
- Population Normal (%) [3]: 92%
- Population Pyknosed Nuclei (%) [3]: 20%
- Population Tubulin-Different-Phenotype (%) [3]: 43%
- Total Cell Count [3]: 296
- Population Apoptotic (%) [4]: 34%
- Population Fragmented Nuclei (%) [4]: 8%
- Population Healthy Nuclei (%) [4]: 77%
- Population Hoechst High Intensity Objects (%) [4]: 10%
- Population Mitochondria Different-Phenotype (%) [4]: 69%
- Population Mitotic Cells (%) [4]: 65%
- Population Normal (%) [4]: 89%
- Population Pyknosed Nuclei (%) [4]: 14%
- Population Tubulin-Different-Phenotype (%) [4]: 38%
- Total Cell Count [4]: 365
- Population Apoptotic (%) [5]: 36%
- Population Fragmented Nuclei (%) [5]: 8%
- Population Healthy Nuclei (%) [5]: 80%
- Population Hoechst High Intensity Objects (%) [5]: 4%
- Population Membrane Permeable-Phenotype (%) [5]: 0%
- Population Mitochondria Different-Phenotype (%) [5]: 27%
- Population Mitotic Cells (%) [5]: 63%
- Population Normal (%) [5]: 95%
- Population Pyknosed Nuclei (%) [5]: 11%
- Population Tubulin-Different-Phenotype (%) [5]: 21%
- Total Cell Count [5]: 493
- Population Apoptotic (%) [6]: 50%
- Population Fragmented Nuclei (%) [6]: 4%
- Population Healthy Nuclei (%) [6]: 83%
- Population Hoechst High Intensity Objects (%) [6]: 10%
- Population Mitochondria Different-Phenotype (%) [6]: 42%
- Population Mitotic Cells (%) [6]: 50%
- Population Normal (%) [6]: 89%
- Population Tubulin-Different-Phenotype (%) [6]: 19%
- Total Cell Count [6]: 344
- Population Apoptotic (%) [7]: 46%
- Population Fragmented Nuclei (%) [7]: 11%
- Population Healthy Nuclei (%) [7]: 75%
- Population Hoechst High Intensity Objects (%) [7]: 7%
- Population Membrane Permeable-Phenotype (%) [7]: 0%
- Population Mitochondria Different-Phenotype (%) [7]: 48%
- Population Mitotic Cells (%) [7]: 53%
- Population Normal (%) [7]: 92%
- Population Pyknosed Nuclei (%) [7]: 12%
- Population Tubulin-Different-Phenotype (%) [7]: 39%
- Total Cell Count [7]: 343
- Population Apoptotic (%) [8]: 36%
- Population Fragmented Nuclei (%) [8]: 6%
- Population Healthy Nuclei (%) [8]: 83%
- Population Hoechst High Intensity Objects (%) [8]: 9%
- Population Mitochondria Different-Phenotype (%) [8]: 50%
- Population Mitotic Cells (%) [8]: 63%
- Population Normal (%) [8]: 90%
- Population Pyknosed Nuclei (%) [8]: 10%
- Population Tubulin-Different-Phenotype (%) [8]: 27%
- Total Cell Count [8]: 454
- Population Apoptotic (%) [9]: 15%
- Population Fragmented Nuclei (%) [9]: 15%
- Population Healthy Nuclei (%) [9]: 78%
- Population Hoechst High Intensity Objects (%) [9]: 2%
- Population Membrane Permeable-Phenotype (%) [9]: 1%
- Population Mitochondria Different-Phenotype (%) [9]: 22%
- Population Mitotic Cells (%) [9]: 84%
- Population Normal (%) [9]: 97%
- Population Pyknosed Nuclei (%) [9]: 6%
- Population Tubulin-Different-Phenotype (%) [9]: 21%
- Total Cell Count [9]: 680
- Population Apoptotic (%) [10]: 34%
- Population Fragmented Nuclei (%) [10]: 10%
- Population Healthy Nuclei (%) [10]: 79%
- Population Hoechst High Intensity Objects (%) [10]: 7%
- Population Membrane Permeable-Phenotype (%) [10]: 0%
- Population Mitochondria Different-Phenotype (%) [10]: 32%
- Population Mitotic Cells (%) [10]: 65%
- Population Normal (%) [10]: 92%
- Population Pyknosed Nuclei (%) [10]: 9%
- Population Tubulin-Different-Phenotype (%) [10]: 14%
- Total Cell Count [10]: 560
- Population Apoptotic (%) [11]: 47%
- Population Fragmented Nuclei (%) [11]: 17%
- Population Healthy Nuclei (%) [11]: 73%
- Population Hoechst High Intensity Objects (%) [11]: 6%
- Population Membrane Permeable-Phenotype (%) [11]: 0%
- Population Mitochondria Different-Phenotype (%) [11]: 31%
- Population Mitotic Cells (%) [11]: 52%
- Population Normal (%) [11]: 93%
- Population Pyknosed Nuclei (%) [11]: 9%
- Population Tubulin-Different-Phenotype (%) [11]: 14%
- Total Cell Count [11]: 421
- Population Apoptotic (%) [12]: 50%
- Population Fragmented Nuclei (%) [12]: 12%
- Population Healthy Nuclei (%) [12]: 80%
- Population Hoechst High Intensity Objects (%) [12]: 10%
- Population Mitochondria Different-Phenotype (%) [12]: 33%
- Population Mitotic Cells (%) [12]: 50%
- Population Normal (%) [12]: 89%
- Population Pyknosed Nuclei (%) [12]: 6%
- Population Tubulin-Different-Phenotype (%) [12]: 20%
- Total Cell Count [12]: 612
